In the library only some 2% were active in any assay of this set; here they are far more common.
XBP1 UPR activ = activators of adaptive arm of unfolded protein response (XBP1); CHO-XBP1 luciferase reporter, IRE1-XBP1 UPR activation, luminescence; percent of tunicamycin response, DMSO as zero; activation, % at 20 µM; AID 463104; 0.33% of 330,000 active;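 active = versus positive control, 20 µM dose yields 30% or more activation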
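Material: CHO cell line with stable XBP1 luciferase reporter; schedule: 16-18 h cell attachment at 37 °C, then 6 h compound exposure; signal: glow luminescence from Steady-Glo reagent; medium: serum-containing F12 medium, 10% FBS; benchmarks: tunicamycin 10 µg/mL and vehicle-only wells; read-out: percent activation relative to tunicamycin reference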
MC4R barr agon = activates human MC4R beta-arrestin recruitment. activation, % at 8.9 µM. AID 540308. U2OS MC4R beta-arrestin complementation, luminescence; percent of melanotan II response, DMSO zero. 0.98% of 360,000 active;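 active = activation above a per-plate cutoff, the mean activation of sample wells on that plate plus 3 SD, cut at about 8% in these data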
Target sequence (P32245 whole entry, looked up): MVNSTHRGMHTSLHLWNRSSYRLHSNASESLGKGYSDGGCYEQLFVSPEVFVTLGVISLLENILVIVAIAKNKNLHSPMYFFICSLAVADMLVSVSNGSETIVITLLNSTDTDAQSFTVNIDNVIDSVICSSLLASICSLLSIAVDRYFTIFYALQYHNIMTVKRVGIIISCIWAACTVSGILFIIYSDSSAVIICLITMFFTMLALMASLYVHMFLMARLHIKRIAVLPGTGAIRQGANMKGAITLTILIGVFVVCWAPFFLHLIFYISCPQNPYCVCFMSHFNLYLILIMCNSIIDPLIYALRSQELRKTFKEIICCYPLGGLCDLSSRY
MC4R antag cAMP = blocks human MC4R cAMP signaling; P32245; MC4R-expressing cells, MTII-stimulated cAMP, LANCE TR-FRET; inhibition, % at 6.5 µM; 0.48% of 360,000 active; AID 540295;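 active = inhibition above its plate's cutoff, the mean of tested wells on that plate plus 3 SD, cut at about 29% in these data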
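Test system: U2OS cells stably expressing human melanocortin 4 receptor (MC4R); also added: Melanotan II challenge; compound: 6.5 µM single dose; timing: 30-min compound preincubation, 1-h Melanotan II challenge, 1-h detection, room temperature; signal: Eu-cAMP/anti-cAMP TR-FRET, emission 671 nm; repeats: one well per compound, no replicates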
UPR CHOP act = apoptotic UPR (CHOP) activation; activation, % at 10 µM; 0.34% of 330,000 active; AID 449763; CHO-CHOP luciferase reporter, luminescence; percent of tunicamycin response over DMSO baseline;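 active = at 10 µM dose, activation of 40% or more, normalized to positive control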
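Test system: CHO CHOP reporter cells. Input: 500 CHO-CHOP cells per well. Medium: F12 with 10% FBS. Technique: luciferase luminescence. Measure: percent activation relative to tunicamycin control. Dosing: 10 µM compound, 0.5% DMSO. Timing: 16-18 h cell attachment, then 6 h compound exposure, 37 °C.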
Bfl-1 A1 inh = inhibitors of the anti-apoptotic protein A1, read as caspase activation. AID 2462. caspase activation, % (no concentration beside the values). 0.066% of 330,000 active. MEF A1-2A-BIM cells, Caspase-Glo 3/7 luminescence, 3 h; percent of clofoctol response, vehicle zero;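 active = over half of replicate activation scores above 10%, or exactly half above 10 with the replicate mean above 10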
Hits are given with their value; . = inactive; / = not tested or not shown.

SMILES	XBP1 UPR activ	MC4R barr agon	MC4R antag cAMP	UPR CHOP act	Bfl-1 A1 inh
CCCSc1ccc(-c2nn(-c3ccccc3)cc2/C=C(/C#N)C(=O)N2CCOCC2)cc1	.	.	.	.	.
O=C(O)Cc1cn(Cc2ccc(F)cc2)c2ccccc12	.	.	.	47	.
COCc1cc(=O)[nH]c(Nc2nc3ccccc3o2)n1	.	.	.	.	.
CCCOc1ccc(/C=C/C(=O)Nc2ccc([N+](=O)[O-])cc2C)cc1OC	.	12	.	.	.
Cc1ccc(NC(=O)c2ccc(C#CC3(O)CCCCC3)cc2)cc1C	.	9.0	.	.	.
Cc1ccc(SCCC(=O)Nc2ccccc2C(=O)NC2CCCCC2)cc1	.	9.4	.	.	.
CC(C)c1ccc(S(=O)(=O)c2nnn3c2nc(N2CCCCC2)c2ccccc23)cc1	.	.	.	.	.
CC(/C=N/NC(=O)c1cc(-c2ccc(C)o2)[nH]n1)=C\c1ccccc1	.	9.2	.	.	.
CCCNC(=O)C1(C)CCCN(C(=O)CN2C(=O)c3ccccc3C2=O)C1 (centres undefined)	/	.	.	/	/
COc1ccc(C[C@H]2CN3C(=NC[C@@H]3Cc3ccccc3)N2CCNC(=O)c2ccc(C)c(Br)c2)cc1	.	22.8	.	.	.
COc1ccc2cc(/C=N/NC(=O)CSCc3ccc([N+](=O)[O-])cc3)c(Cl)nc2c1	.	12.1	.	.	.
COc1cc(NC(=O)COc2ccc([N+](=O)[O-])cc2)ccc1NC(=O)c1ccco1	/	.	.	/	/
Cc1ccc(-c2cc(C(=O)Nc3sc4c(c3C(=O)NCc3ccco3)CCC4)[nH]n2)c(O)c1	.	.	.	.	.
Cc1nn(Cc2ccc(Cl)cc2)c(=O)n1N(C)c1ncc(C(F)(F)F)cc1Cl	.	9.2	.	.	.
CN(C)c1cc(N/N=C\c2ccccc2)nc(N(C)C)n1	.	8.5	.	.	.
Cc1ccc(NC(=O)c2nc[nH]c2C(=O)NCCCCNC(=O)c2[nH]cnc2C(=O)Nc2ccc(C)cc2)cc1	.	.	.	.	.
Cc1ccc(NC(=O)C(=O)NCCOc2ccc(Cl)cc2)c(C)c1	.	8.8	.	.	.
COc1ccc(N(C(=O)CCl)C(C(=O)NC2CCCCC2)c2cccnc2)cc1 (centres undefined)	.	8.7	.	.	.
C[C@H]1[C@H](C)CC[C@]2(C)CC[C@]3(C)C(=CC[C@@H]4[C@@]5(C)CC[C@@H](O)[C@](C)(C(=O)O)[C@@H]5CC[C@]43C)[C@H]12	/	/	/	/	.
CCC(=O)N1CCCC(C)(C(=O)Nc2ccc3scnc3c2)C1 (centres undefined)	/	.	.	/	/
Cc1cc(C)n(-c2ccc(C(=O)OCC(=O)NC(c3ccccc3)c3ccccc3)cc2)n1	.	9.3	.	.	.
CSc1ccccc1C(=O)C1CCCN(C(=O)c2cccc(Cn3cccn3)c2)C1 (centres undefined)	/	.	.	/	/
Oc1cccc(-c2ccc3nccn3c2)c1	/	.	.	/	/
CCN(CC(=O)Nc1ccc(NC(C)=O)cc1)C(=O)/C=C/c1cn(-c2ccccc2)nc1-c1ccc(F)cc1	.	8.4	.	.	.
CCOC(=O)c1c(C)[nH]c(C(=O)CSc2ccccc2)c1C	.	8.4	.	.	.
SMILES	XBP1 UPR activ	MC4R barr agon	MC4R antag cAMP	UPR CHOP act	Bfl-1 A1 inh
Cc1cc2[nH]c3c4ccccc4nc(C)c3c2cc1C	/	23.6	.	/	/
CC1(C(=O)NS(=O)(=O)c2ccc(Cl)s2)CCN1C(=O)C1CCCCC1 (centres undefined)	/	.	.	/	/
COc1ccccc1NC(=O)COc1ccc(C(=O)NC2CCCc3ccccc32)cc1OC (centres undefined)	.	8.5	.	.	.
Cc1ccc(N2C(=O)c3ccccc3C2=O)cc1	.	.	.	.	.
CNC(=O)CC12CC3CC(CC(C3)C1)C2	.	.	.	.	.
Cn1ccnc1C(=O)c1cc(SCC(=O)NC2CC2)nc2ccccc12	.	.	.	.	.
Cc1ccc(NC(=S)Nc2cc(-c3ccccc3)[nH]n2)cc1Cl	.	8.9	.	.	.
CC1(C(=O)NS(=O)(=O)c2ccccc2Cl)CCN1C(=O)CCC1CCCC1 (centres undefined)	/	.	.	/	/
O=C(CNC(=O)/C(=C\c1ccc(F)cc1)NC(=O)c1ccccc1)OCc1ccccc1	.	.	44.1	.	.
CCc1nnc(NC(=O)CSc2nc(-c3ccccc3)cc(-c3ccc(F)cc3)c2C#N)s1	.	.	.	.	7.1
CN(C)c1ccc(NC(=O)CCN2C(=O)c3cccc([N+](=O)[O-])c3C2=O)cc1	.	.	.	.	.
Cc1cc(C2(c3ccc(O)c(C)c3)C(=O)Nc3ccccc32)ccc1O	.	.	.	.	.
CC(C)N(Cc1ccccc1)C(=O)C1CCCN(c2ncnc3c2nc2n3CCCCC2)C1 (centres undefined)	.	.	.	.	.
CC(C)CC1C(=O)N(Cc2cn(CC3CCCCC3)nn2)CCS(=O)(=O)N1Cc1ccc(-c2ccc(F)nc2)cc1 (centres undefined)	/	.	.	/	/
COc1cc(CC(=O)OC2CCOC2=O)cc(OC)c1OC (centres undefined)	.	.	.	.	.
CCCc1c(C(=O)N/N=C(\CC)c2ccccc2)nnn1-c1nonc1N	/	.	.	/	/
CN1C[C@@H]2[C@@H]3C(=O)N(Cc4ccccc4)C(=O)[C@@H]3[C@](Cc3ccccc3)(C1=O)N2C(=O)c1ccc(Cl)cc1	/	.	.	/	/
COc1ccccc1N1C(=O)c2cccc3c(Cl)ccc(c23)C1=O	.	.	.	.	7.8
CCNC(=O)C1(C)CCCN(C(=O)c2ccc3c(c2)C(C)(C)CCC3(C)C)C1 (centres undefined)	/	.	.	/	/
CCCCCCCNC(=O)CN1C(=O)CSc2ccc(S(=O)(=O)N3CCOCC3)cc21	.	.	.	.	.
O=C(CSc1nnnn1-c1ccc(Cl)cc1)NC(=O)Nc1ccc2c(c1)OCCO2	.	9.3	.	.	.
CCOC(=O)C1=C(C)N2C(=C(C#N)[C@@H]1c1ccc(C(=O)OC)cc1)SC[C@@]2(O)C(C)(C)C	.	.	32.9	.	.
O=C(c1ccc(Cl)cc1)C(CN1CCCCC1)c1ccccc1 (centres undefined)	.	.	.	203.3	.
COc1cccc(C(=O)NNC(=O)Cc2ccc([N+](=O)[O-])cc2)c1	.	.	.	.	.
C[C@@H]1CC[C@]2(C(=O)O)CC[C@]3(C)C(=CCC4[C@]56CC[C@@](O)(OC5)C(C)(C)C6CC[C@]43C)C2[C@H]1C (some centres undefined)	.	.	.	.	.
CC1=CC2=NC(=O)/C(=C\c3ccc(-c4cccc(Cl)c4)o3)C(=N)N2O1	.	11.6	.	.	.
Cc1ccc(OCC(=O)NC(=S)Nc2ccccn2)c(Br)c1	.	8.6	.	.	.
